The results in this text go back to the RNAGym collection of RNA variant scans (doi:10.1002/anie.201605470).

B1: Osa-1-4 twister ribozyme (parent)
chain: CCGCCUAACACUGCCAAUGCCGGUCCCAAGCCCGGAUAAAAGUGGAGGGGGCGG

Variants of B1 are the subject of this data set. Briefly: self-cleavage, relative activity (ratio to wild type); higher = more cleavage; co-transcriptional. The method, boiled down: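 In vitro transcription at 37 °C for 2 h allowed the twister ribozyme to cleave itself as it was made. Its 54-nucleotide Oryza sativa template had been synthesised with 97 % wild-type base and 1 % of each other base at the 48 positions downstream of the cleavage site. A template-switching oligonucleotide was used for reverse transcription, followed by PCR amplification and deep sequencing. Whether reads carried upstream sequence set the cleavage status, and relative activity is the fraction cleaved normalised to wild type.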
For the variant CCGCCUAACACUGCCAAUGCCGGUCCCAAGCCCGGAUAAUAUUGGAGGGGGCGG [A40U G42U], the self-cleavage was found to be 0.06.

On to CCGCCUAAGACUGCCAAUGCCGGUCCCAAGCCCGGAUAAACGUGGAGGGGGCGG [A41C C9G], for which the self-cleavage was 0.41.

In the case of CCGCCUAAAACUGCCAAUGCCGGUCCCAAGCCCGGAUAAACGUGGAGGGGGCGG [A41C C9A], the self-cleavage is 0.39.

With CCGCCUAAUACUGCCAAUGCCGGUCCCAAGCCCGGAUAAACGUGGAGGGGGCGG [A41C C9U], the self-cleavage was found to be 0.79.

On to CCGCCUAACACUGCCAAUGCCGGUCCCAAGCCCGGAAAAUAGUGGAGGGGGCGG [A40U U37A], for which the self-cleavage stood at 0.87.

As for CCGCCUAACACUGCCAAUGCCGGUCCCAAGCCCGGAGAAUAGUGGAGGGGGCGG [A40U U37G], the self-cleavage is 0.94.

On to CCGCCUAACACUGCCAAUGCCGGUCCCAAGCCCGGACAAUAGUGGAGGGGGCGG [A40U U37C], for which the self-cleavage came out at 0.77.

As to CCGCCUAACACUGCCAAUGCCGGUCCCAAGCCCGGAUAAUAGUGGAGGGAGCGG [A40U G50A], the self-cleavage was 0.43.

CCGCCUAACACUGCCAAUGCCGGUCCCAAGCCCGGAUAAUAGUGGAGGGCGCGG [A40U G50C]: the self-cleavage was 0.18.

Take CCGCCUAACACUGCCAAUGCCGGUCCCAAGCCCGGAUAAUAGUGGAGGGUGCGG [A40U G50U]: the self-cleavage is 0.34.

Regarding CCGCCUAACACUGCCAAUGCCGAUCCCAAGCCCGGAUAAUAGUGGAGGGGGCGG [A40U G23A], the self-cleavage came out at 0.11.

In the case of CCGCCUAACACUGCCAAUGCCGUUCCCAAGCCCGGAUAAUAGUGGAGGGGGCGG [A40U G23U], the self-cleavage came to 0.05.

On to CCGCCUAACACUGCCAAUGCCGCUCCCAAGCCCGGAUAAUAGUGGAGGGGGCGG [A40U G23C], for which the self-cleavage is 0.04.

In the case of CCGCCUAACACUGCCAAUUCCGGUCCCAAGCCCGGAUAAUAGUGGAGGGGGCGG [A40U G19U], the self-cleavage worked out at 0.08.

Consider CCGCCUAACACUGCCAAUCCCGGUCCCAAGCCCGGAUAAUAGUGGAGGGGGCGG [A40U G19C], for which the self-cleavage stood at 0.04.

With CCGCCUAACACUGCCAAUACCGGUCCCAAGCCCGGAUAAUAGUGGAGGGGGCGG [A40U G19A], the self-cleavage was 0.17.

As for CCGCCUAACACUGCCAAUGCCGGACCCAAGCCCGGAUAAUAGUGGAGGGGGCGG [A40U U24A], the self-cleavage turned out to be 0.06.

Consider CCGCCUAACACUGCCAAUGCCGGGCCCAAGCCCGGAUAAUAGUGGAGGGGGCGG [A40U U24G], for which the self-cleavage came to 0.03.

As for CCGCCUAACACUGCCAAUGCCGGCCCCAAGCCCGGAUAAUAGUGGAGGGGGCGG [A40U U24C], the self-cleavage worked out at 0.09.

As for CCGCCUAACACUGGCAAUGCCGGUCCCAAGCCCGGAUAAACGUGGAGGGGGCGG [A41C C14G], the self-cleavage came to 0.15.

CCGCCUAACACUGUCAAUGCCGGUCCCAAGCCCGGAUAAACGUGGAGGGGGCGG [A41C C14U]: the self-cleavage is 0.22.

With CCGCCUAACACUGACAAUGCCGGUCCCAAGCCCGGAUAAACGUGGAGGGGGCGG [A41C C14A], the self-cleavage came out at 0.07.

As for CCGCCUAACACUGCCAAUGCCGGUCCCAAGCCCGGAUAAUAGAGGAGGGGGCGG [A40U U43A], the self-cleavage is 0.18.

Turning to CCGCCUAACACUGCCAAUGCCGGUCCCAAGCCCGGAUAAUAGCGGAGGGGGCGG [A40U U43C], the self-cleavage came out at 0.13.

CCGCCUAACACUGCCAAUGCCGGUCCCAAGCCCGGAUAAUAGGGGAGGGGGCGG [A40U U43G]: the self-cleavage was determined as 0.1.

Regarding CCGCCUAACACUGCCAAUGCCGGUCCCAAGCCCGUAUAAUAGUGGAGGGGGCGG [A40U G35U], the self-cleavage came to 0.41.

Take CCGCCUAACACUGCCAAUGCCGGUCCCAAGCCCGCAUAAUAGUGGAGGGGGCGG [A40U G35C]: the self-cleavage was determined as 0.09.

Regarding CCGCCUAACACUGCCAAUGCCGGUCCCAAGCCCGAAUAAUAGUGGAGGGGGCGG [A40U G35A], the self-cleavage amounted to 0.58.

For the variant CCGCCUAACACUGCCAAUGCCGGUCCCAAUCCCGGAUAAUAGUGGAGGGGGCGG [A40U G30U], the self-cleavage was 0.03.

Regarding CCGCCUAACACUGCCAAUGCCGGUCCCAACCCCGGAUAAUAGUGGAGGGGGCGG [A40U G30C], the self-cleavage is 0.04.

Consider CCGCCUAACACUGCCAAUGCCGGUCCCAAACCCGGAUAAUAGUGGAGGGGGCGG [A40U G30A], for which the self-cleavage stood at 0.03.

In the case of CCGCCUAACACUGCCAAUGGCGGUCCCAAGCCCGGAUAAACGUGGAGGGGGCGG [A41C C20G], the self-cleavage is 0.13.

For CCGCCUAACACUGCCAAUGACGGUCCCAAGCCCGGAUAAACGUGGAGGGGGCGG [A41C C20A], the self-cleavage stood at 0.92.

Take CCGCCUAACACUGCCAAUGCCGGUCCCAAGCUCGGAUAAUAGUGGAGGGGGCGG [A40U C32U]: the self-cleavage came to 0.08.

Take CCGCCUAACACUGCCAAUGCCGGUCCCAAGCCCGGAUAAUAGUCGAGGGGGCGG [A40U G44C]: the self-cleavage stood at 0.43.

With CCGCCUAACACUGCCAAUGCCGGUCCCAAGCCCGGAUAAUAGUAGAGGGGGCGG [A40U G44A], the self-cleavage amounted to 0.25.

As for CCGCCUAACACUGCCAAUGCCGGUCCCAAGCCCGGAUAAUAGUUGAGGGGGCGG [A40U G44U], the self-cleavage is 0.26.

Regarding CCGCCUAACACGGCCAAUGCCGGUCCCAAGCCCGGAUAAUAGUGGAGGGGGCGG [A40U U12G], the self-cleavage came out at 0.36.

With CCGCCUAACACCGCCAAUGCCGGUCCCAAGCCCGGAUAAUAGUGGAGGGGGCGG [A40U U12C], the self-cleavage came out at 0.19.

For CCGCCUAACACAGCCAAUGCCGGUCCCAAGCCCGGAUAAUAGUGGAGGGGGCGG [A40U U12A], the self-cleavage was determined as 1.

As to CCGCCUAACACUGCCAAUGCCGGUCCCAAGCCCGGAUAAUAGUGGAGGCGGCGG [A40U G49C], the self-cleavage came out at 0.05.

In the case of CCGCCUAACACUGCCAAUGCCGGUCCCAAGCCCGGAUAAUAGUGGAGGUGGCGG [A40U G49U], the self-cleavage came to 0.08.

CCGCCUAACACUGCCAAUGCCGGUCCCAAGCCCGGAUAAUAGUGGAGGAGGCGG [A40U G49A]: the self-cleavage was 0.07.

For the variant CCGCCUUACACUGCCAAUGCCGGUCCCAAGCCCGGAUAAACGUGGAGGGGGCGG [A41C A7U], the self-cleavage came out at 0.09.

Regarding CCGCCUGACACUGCCAAUGCCGGUCCCAAGCCCGGAUAAACGUGGAGGGGGCGG [A41C A7G], the self-cleavage came to 0.18.

On to CCGCCUCACACUGCCAAUGCCGGUCCCAAGCCCGGAUAAACGUGGAGGGGGCGG [A41C A7C], for which the self-cleavage was found to be 0.05.

As to CCGCCUAACACUGCCAAUGCCGGUCCCAAGCCCGGAUAAUAGUGGAGGGGGCAG [A40U G53A], the self-cleavage was 0.19.

On to CCGCCUAACACUGCCAAUGCCGGUCCCAAGCCCGGAUAAUAGUGGAGGGGGCUG [A40U G53U], for which the self-cleavage was 0.11.

Regarding CCGCCUAACACUGCCAAUGCCGGUCCCAAGCCCGGAUAAUAGUGGAGGGGGCCG [A40U G53C], the self-cleavage amounted to 0.06.
